Data on three compounds can be found in PMC5060091 (ChemMedChem, 2016).

Data set [1] concerns Aspergillus flavus ATCC MYA-3631. In words: MIC, broth dilution, strain K. Particulars: for MIC: Aspergillus flavus. The data set is classed as cell-based.
The subject of data set [2] is Aspergillus terreus ATCC MYA-3633. In words: MIC, broth dilution, strain M. Particulars: for MIC: Aspergillus terreus. The class given is cell-based. For orientation: Dilution methods test growth across graded concentrations, often in twofold steps.
The test system of data set [3] is Candida albicans ATCC 10231. Particulars: strain A; azoles; previously reported; cited from earlier work.
For data set [4], the system named is C. albicans ATCC 64124. As to conditions: strain B; azoles; previously reported; cited from earlier work.
Data set [5] has as its system C. albicans ATCC MYA-2876(S). As to conditions: strain C; azoles; previously reported; cited from earlier work.
Data set [6] deals with C. albicans ATCC 90819(R). As to conditions: strain D; azoles; previously reported; cited from earlier work.
For data set [7], the system named is C. albicans ATCC MYA-2310(S). Particulars: strain E; azoles; previously reported; cited from earlier work.
In data set [8] the test system is C. albicans ATCC MYA-1237(R). As to conditions: strain F; azoles; previously reported; cited from earlier work.
The subject of data set [9] is C. albicans ATCC MYA-1003(R). Particulars: strain G; azoles; previously reported; cited from earlier work.
Data set [10] deals with Aspergillus nidulans ATCC 38163. As to conditions: strain L; previously reported; cited from earlier work.
The subject of data set [11] is Candida albicans ATCC 10231. Kind of data set: MIC, broth dilution, strain A. The class given is cell-based. Particulars: for MIC: Candida albicans. The essentials:
(§1)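 Broth dilution MIC assay on the Candida panel: C. albicans strains A–G, C. glabrata (H), C. krusei (I) and C. parapsilosis (J). Test compounds were delivered in DMSO, with DMSO kept below 1% in the assay. The MIC is reported in µg/mL, with µM in parentheses. Reference antifungals (a polyene and four azoles) were run alongside.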

For data set [12], the system named is C. albicans ATCC 64124. Kind of data set: MIC, broth dilution, strain B. The class given is cell-based, Candida albicans. Particulars: for MIC: Candida albicans. The method in brief:
as §1

Data set [13] deals with C. albicans ATCC MYA-2876(S). In words: MIC, broth dilution, strain C. Particulars: for MIC: Candida albicans. The class given is cell-based, Candida albicans. The essentials:
as §1

For data set [14], the system named is C. albicans ATCC 90819(R). Kind of data set: MIC, broth dilution, strain D. The class given is cell-based, Candida albicans. Particulars: for MIC: Candida albicans. The essentials: as §1
The subject of data set [15] is C. albicans ATCC MYA-2310(S). Kind of data set: MIC, broth dilution, strain E. The class given is cell-based, Candida albicans. As to conditions: for MIC: Candida albicans. The method in brief: as §1
In data set [16] the test system is C. albicans ATCC MYA-1237(R). In words: MIC, broth dilution, strain F. The data set is classed as cell-based, Candida albicans. As to conditions: for MIC: Candida albicans. The essentials: as §1
Data set [17] relates to C. albicans ATCC MYA-1003(R). In words: MIC, broth dilution, strain G. The data set is classed as cell-based, Candida albicans. As to conditions: for MIC: Candida albicans. The essentials:
as §1

Data set [18] has as its system Candida glabrata ATCC 2001. Kind of data set: MIC, broth dilution, strain H. As to conditions: compounds 1–4n and AmB. The class given is cell-based. The essentials:
as §1

The next data set has as its system Candida krusei ATCC 6258. Kind of data set: MIC, broth dilution, strain I. The data set is classed as cell-based. Particulars: compounds 1–4n and AmB. The essentials:
as §1

Data set [19] has as its system Candida parapsilosis ATCC 22019. Kind of data set: MIC, broth dilution, strain J. The data set is classed as cell-based. As to conditions: compounds 1–4n and AmB. The method in brief: as §1
Data set [20] has as its system Aspergillus nidulans ATCC 38163. Kind of data set: MIC, broth dilution, strain L. The data set is classed as cell-based. As to conditions: strain L; all compounds.
The next data set concerns Candida strains (A–J). In words: MIC against panel of Candida strains. The data set is classed as cell-based. The method in brief:
as §1

For data set [21], the system named is C. albicans ATCC 64124 (strain B). In words: Time-kill assay. The data set is classed as cell-based, Candida albicans.
Data set [22] has as its system C. albicans ATCC 10231 (strain A). In words: ROS induction assay. The class given is cell-based, Candida albicans. As to conditions: 1× and 2× MIC, 1-h treatment; H2O2 1 mM. The essentials:
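C. albicans ATCC 10231 cells were incubated 1 h at 37 °C with test compound at 1× or 2× MIC, with no drug (negative control), or with 1 mM H₂O₂ (positive control). DCFH-DA (40 µg/mL) was then added. ROS were detected and imaged by fluorescence microscopy.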

Data set [23] concerns murine red blood cells (mRBCs). Particulars: data previously presented; cited from earlier work.
For data set [24], the system named is Candida and Aspergillus strains. In words: MIC against whole panel of fungal strains. The class given is cell-based. Particulars: read-out: MIC values against the panel of fungal strains. The method in brief: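 Whole-cell broth dilution MIC across Candida strains A–J and three Aspergillus strains: A. flavus ATCC MYA-3631, A. nidulans ATCC 38163 and A. terreus ATCC MYA-3633. Aspergillus was tested as freshly harvested spores. DMSO was below 1% in the assay. Values are given in µg/mL (and µM), with a polyene and four azoles as reference agents.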

Where [25] appears, read: read-out: MIC (MIC-0) in µM (parentheses).
Setting [26] is: strain A, compounds 1–4n and AmB.
The mark [27] stands for this setting: strain C, compounds 1–4n and AmB.
Where [28] appears, read: strain D, compounds 1–4n and AmB.
Where [29] appears, read: strain E, compounds 1–4n and AmB.
[30] abbreviates: strain F, compounds 1–4n and AmB.
Setting [31] is: strain G, compounds 1–4n and AmB.
The mark [32] stands for this setting: 2× MIC (1 25, 2a 25, 3a 0.78, AmB 7.8 µg/mL).

Values after ≈ are worked out from the molar mass of the structure shown. Values joined by “and” are separate entries in the source; they are usually repeats but may differ in a detail not shown here. Identical values can stand only once. Like-named read-outs stand apart in the source and are kept apart here.

In general, MIC refers to the lowest concentration that inhibits growth of the organism.

Take `CC[C@@H]([C@H](C)O)n1ncn(-c2ccc(N3CCN(c4ccc(OC[C@@H]5CO[C@@](Cn6cncn6)(c6ccc(F)cc6F)C5)cc4)CC3)cc2)c1=O` [POS, posaconazole]: the minimum inhibitory concentration (MIC) in data set [1] (read-out: MIC (MIC-0)) is 0.24 µg/mL; in data set [1] (setting [25]) it was 0.34 µM; in data set [2] (read-out: MIC (MIC-0)), 0.48 µg/mL; in [2] (setting [25]), 0.68 µM. For the same compound, the “MIC (MIC-2)” value was 0.5 µg/mL (≈ 0.713 µM) in [3]; greater than 62.5 µg/mL in the data set on C. albicans ATCC 64124 [4]; 7.8 µg/mL (≈ 11.1 µM) in [5]; 31.2 µg/mL (≈ 44.5 µM) in [6]; 31.2 µg/mL (≈ 44.5 µM) in data set [7]; 15.6 µg/mL (≈ 22.3 µM) in data set [8]. In addition, in [9], the “MIC (MIC-2)” value is given as 15.6 µg/mL (≈ 22.3 µM). Moreover, the “MIC (MIC-2) in µM (parentheses)” value in data set [3] is given as 0.71 µM (≈ 0.498 µg/mL); in the data set with C. albicans ATCC 64124 [4] it was greater than 89.3 µM; in [5] it was 11.1 µM (≈ 7.78 µg/mL); in [6] it was 44.5 µM (≈ 31.2 µg/mL); in [7], 44.5 µM (≈ 31.2 µg/mL); in data set [8], 22.3 µM (≈ 15.6 µg/mL). In addition, the “MIC (MIC-2) in µM (parentheses)” value in [9] is given as 22.3 µM (≈ 15.6 µg/mL). Further, the “MIC (MIC-0)” value in data set [10] was 0.195 µg/mL (≈ 0.278 µM). The “MIC (MIC-0) in µM (parentheses)” value in [10] is 0.28 µM (≈ 0.196 µg/mL).
As for ebsulfur [Compound 2a], the “MIC (MIC-0)” value in [11] (setting [26]) is 12.5 µg/mL; in [13] (setting [27]), 12.5 µg/mL; in data set [14] (setting [28]) it was 3.13 µg/mL; in data set [15] (setting [29]), 6.25 µg/mL; in data set [16] (setting [30]), greater than 12.5 µg/mL; in data set [17] (setting [31]), greater than 12.5 µg/mL. Also, the “MIC (MIC-0)” value in data set [18] is recorded as 6.25 µg/mL; against Candida krusei ATCC 6258, 3.13 µg/mL; in [19], 12.5 µg/mL; in [1] (strain K, all compounds), 6.25 µg/mL; in data set [20], 6.25 µg/mL; in data set [2] (strain M, all compounds), 6.25 µg/mL. Besides, the “MIC (MIC-0) in µM (parentheses)” value in data set [11] (setting [26]) is given as 55.0 µM; in the data set with C. albicans ATCC 64124 [12] (strain B, compounds 1–4n and AmB) it was greater than 55.0 µM; in [13] (setting [27]) it was 55.0 µM; in [14] (setting [28]), 13.8 µM; in data set [15] (setting [29]) it was 27.5 µM; in [16] (setting [30]) it was greater than 55.0 µM. In addition, the “MIC (MIC-0) in µM (parentheses)” value in data set [17] (setting [31]) is greater than 55.0 µM; in data set [18], 27.5 µM; with Candida krusei ATCC 6258, 13.8 µM; in data set [19], 55.0 µM; in data set [1] (strain K, all compounds), 27.5 µM; in [20], 27.5 µM. For the same compound, the “MIC (MIC-0) in µM (parentheses)” value in data set [2] (strain M, all compounds) stood at 27.5 µM. Further, the “MIC values against Candida strains” value with Candida strains (A–J) (strains A, B, C, F, G and J (poorly active)) is no less than 12.5 µg/mL; against Candida strains (A–J) (strains D, E, H and I (active)), 1.56 to 6.25 µg/mL. The time-kill effect result in [21] (1× MIC (1 12.5, 2a 12.5, 3a 0.39, AmB 3.9 µg/mL)) is “fungistatic”; in data set [21] (setting [32]), “fungicidal”. Moreover, the fungicidal concentration in data set [21] (time-kill curves) was 25 µg/mL and 110 µM. Also, the “ROS induction (DCFH-DA fluorescence)” value in data set [22] is “highly fluorescent”. In data set [23], the “concentration until which no significant hemolytic activity was shown” value is 15.6 µg/mL and 68.6 µM.
On to `C[C@@H]1[C@H](O)[C@@H](C)/C=C/C=C/C=C/C=C/C=C/C=C/C=C/[C@H](O[C@@H]2O[C@H](C)[C@@H](O)[C@H](N)[C@@H]2O)C[C@@H]2O[C@](O)(C[C@@H](O)C[C@@H](O)[C@H](O)CC[C@@H](O)C[C@@H](O)CC(=O)O[C@H]1C)C[C@H](O)[C@H]2C(=O)O` [AmB, amphotericin B], for which the minimal inhibitory concentration (MIC) was 3.9 µg/mL in [11] (ATCC10231, read-out: MIC (MIC-0)); 4.22 µM in data set [11] (ATCC10231, read-out: MIC (MIC-0) in µM (parentheses)); 3.9 µg/mL in the data set on C. albicans ATCC 64124 [12] (ATCC64124, read-out: MIC (MIC-0)); 4.22 µM with C. albicans ATCC 64124 [12] (ATCC64124, read-out: MIC (MIC-0) in µM (parentheses)); 1.95 µg/mL in data set [13] (read-out: MIC (MIC-0)); 2.11 µM in [13] (setting [25]). The minimum inhibitory concentration (MIC) was found to be 0.98 µg/mL in data set [14] (ATCC90819, read-out: MIC (MIC-0)); 1.06 µM in data set [14] (ATCC90819, read-out: MIC (MIC-0) in µM (parentheses)); 1.95 µg/mL in data set [15] (read-out: MIC (MIC-0)); 2.11 µM in [15] (setting [25]); 3.9 µg/mL in [16] (read-out: MIC (MIC-0)); 4.22 µM in [16] (setting [25]). Moreover, the MIC in [17] (read-out: MIC (MIC-0)) is 3.9 µg/mL; in data set [17] (setting [25]), 4.22 µM; in [2] (read-out: MIC (MIC-0)), 3.9 µg/mL; in data set [2] (setting [25]), 4.22 µM; in data set [24], 0.98 to 15.6 µg/mL (≈ 1.06 to […] µM). In addition, in data set [21] (2× MIC), the “time from which completely fungicidal” value was 6 h. In data set [21] (setting [32]), the time-kill effect entry was “completely fungicidal”.
